# Measurements published in ChEMBL document CHEMBL1268842, “Discovery of N-benzyl-2-[(4S)-4-(1H-indol-3-ylmethyl)-5-oxo-1-phenyl-4,5-dihydro-6H-[1,2,4]triazolo[4,3-a][1,5]benzodiazepin-6-yl]-N-isopropylacetamide, an orally active, gut-selective CCK1 receptor agonist for the potential treatment of obesity” (Bioorg Med Chem Lett, 2010).
# The source made the active and inactive calls. The calls are words filed in the database; no cut-off is given here.
# What was measured:
# [1] = target: T1, Gastrin/cholecystokinin type B receptor (Homo sapiens) (UniProt P32239); test: Agonist activity at CCK2 receptor assessed as calcium mobilization by FLIPR assay; format: functional
# T1 sequence (whole entry): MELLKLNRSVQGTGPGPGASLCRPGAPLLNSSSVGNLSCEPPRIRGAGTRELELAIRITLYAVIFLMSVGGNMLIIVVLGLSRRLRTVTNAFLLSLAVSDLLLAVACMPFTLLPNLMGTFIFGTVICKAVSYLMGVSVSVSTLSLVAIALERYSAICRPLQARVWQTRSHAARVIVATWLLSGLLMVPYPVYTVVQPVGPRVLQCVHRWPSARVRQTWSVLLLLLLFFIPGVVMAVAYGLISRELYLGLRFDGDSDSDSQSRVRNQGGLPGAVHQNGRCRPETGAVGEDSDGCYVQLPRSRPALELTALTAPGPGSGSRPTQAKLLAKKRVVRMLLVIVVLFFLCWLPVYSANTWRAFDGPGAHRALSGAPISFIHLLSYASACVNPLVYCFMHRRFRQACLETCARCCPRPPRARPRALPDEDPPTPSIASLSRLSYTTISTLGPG
# [2] = target: T2, Cholecystokinin receptor type A (Homo sapiens) (UniProt P32238); test: Agonist activity at human CCK1 receptor expressed in CHO cells assessed as induction of calcium release by FLIPR assay relative to CCK8; format: functional, cell-based
# T2 sequence (whole entry): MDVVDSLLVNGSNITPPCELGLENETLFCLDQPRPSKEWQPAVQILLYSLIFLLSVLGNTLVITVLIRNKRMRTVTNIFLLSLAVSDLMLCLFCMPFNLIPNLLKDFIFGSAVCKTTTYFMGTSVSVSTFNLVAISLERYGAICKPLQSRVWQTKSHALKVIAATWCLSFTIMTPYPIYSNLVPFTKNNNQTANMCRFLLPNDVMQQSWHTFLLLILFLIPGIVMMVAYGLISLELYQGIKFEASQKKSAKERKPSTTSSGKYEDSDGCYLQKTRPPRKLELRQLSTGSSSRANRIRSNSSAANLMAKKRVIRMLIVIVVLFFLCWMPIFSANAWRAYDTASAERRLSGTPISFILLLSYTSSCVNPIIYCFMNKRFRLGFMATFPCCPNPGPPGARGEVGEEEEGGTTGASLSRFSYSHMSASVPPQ
# In short: (§1)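 Calcium release was measured by FLIPR at the human CCK1 receptor. EC50 and efficacy were expressed as % agonism versus CCK-8. Values are mean ± standard error of at least three independent experiments.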
# [3] = tested on: Rattus norvegicus; test: Antiobesity activity in Sprague-Dawley rat assessed as reduction in spontaneous food intake at 6 mg/kg, po measured at 4 hrs; format: functional
# In short: (§2)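 Rats were dosed orally at 6 mg/kg, as amorphous material unless stated or as a solid spray-dried dispersion (SDD). Spontaneous food intake was measured against vehicle at 4 h post-dose, and at 12 h where stated. Significance was P <0.05 versus vehicle unless noted.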
# [4] = Lipophilicity, log D of the compound at pH 7.4; format: physicochemical; conditions: buffer
# [5] = Kinetic solubility of the compound at pH 6.5; format: physicochemical; conditions: buffer
# [6] = target: T3, Cholecystokinin receptor type A (Homo sapiens, UniProt P32238); test: Displacement of [125I]CCK8 from human CCK1 receptor expressed in CHO cells; format: cell-based
# T3 sequence (P32238 whole entry): T2 sequence (whole entry)
# In short: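 Binding IC50 at the human CCK1 receptor. Values are mean ± standard error of at least three independent experiments.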
# [7] = target: T1, Gastrin/cholecystokinin type B receptor (Homo sapiens); test: Agonist activity at CCK2 receptor by [35S]GTPgammaS binding assay; format: functional
# [8] = Intrinsic clearance in human liver microsomes; format: ADME, Microsome
# [9] = tested on: Mus musculus; test: Induction of emptying of gallbladder in C57BL/6J mouse at 6 mg/kg, po measured at 1 hr; format: functional
# In short: (§3)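 Mouse gallbladder emptying model. Compounds were given orally, as amorphous material unless noted or as an SDD formulation where stated. Gallbladder emptying (%) was read at 1 h after 6 mg/kg. Gallbladder refilling was assessed at 24 h.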
# [10] = target: T3, Cholecystokinin receptor type A; test: Agonist activity at human CCK1 receptor expressed in CHO cells assessed as induction of calcium release by FLIPR assay; format: functional, cell-based; in short: as §1
# [11] = target: T4, Cholecystokinin receptor type A (Rattus norvegicus, UniProt P30551); test: Displacement of [125I]CCK8 from rat CCK1 receptor expressed in CHO cells; format: cell-based
# T4 sequence (P30551 whole entry): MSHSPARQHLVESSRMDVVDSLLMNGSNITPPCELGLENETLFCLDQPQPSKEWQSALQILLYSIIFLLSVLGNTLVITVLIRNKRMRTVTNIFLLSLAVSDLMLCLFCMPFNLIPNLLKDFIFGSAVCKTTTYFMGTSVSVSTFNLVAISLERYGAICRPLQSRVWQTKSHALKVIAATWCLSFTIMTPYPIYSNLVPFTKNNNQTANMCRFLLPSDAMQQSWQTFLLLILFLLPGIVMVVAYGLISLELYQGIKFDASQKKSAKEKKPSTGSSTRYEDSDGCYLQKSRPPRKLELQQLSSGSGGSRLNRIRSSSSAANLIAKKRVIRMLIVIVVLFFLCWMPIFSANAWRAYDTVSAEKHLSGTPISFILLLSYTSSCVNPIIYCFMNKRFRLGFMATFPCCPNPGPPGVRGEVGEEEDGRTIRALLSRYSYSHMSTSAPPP
# In short: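 Binding IC50 at the rat CCK1 receptor. Values are mean ± standard error of at least two independent experiments.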
# [12] = target: T4, Cholecystokinin receptor type A; test: Agonist activity at rat CCK1 receptor expressed in CHO cells assessed as induction of calcium release by FLIPR assay; format: functional, cell-based
# In short: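 Calcium release was measured by FLIPR at the rat CCK1 receptor to give EC50. Values are mean ± standard error of at least two independent experiments.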
# [13] = tested on: Mus musculus; test: Induction of emptying of gallbladder in C57BL/6J mouse at 6 mg/kg, po measured at 24 hrs; format: functional
# In short: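 Mice dosed orally; compound given as amorphous solid unless noted, with one analog in spray-dried dispersion formulation. Read-out is % gallbladder emptying after dosing.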
# [14] = Biliary clearance in Sprague-Dawley rat assessed as parent compound excretion into bile at 3 mg/kg, iv by HPLC/MS/MS analysis; format: ADME, organism-based; design: dose 3 mg/kg, route intravenous; conditions: read-out: Activity
# [15] = tested on: Rattus norvegicus; test: fCmax in Sprague-Dawley rat at 6 mg/kg, po by HPLC/MS/MS analysis; format: ADME, organism-based; design: dose 6 mg/kg, route oral; conditions: in vivo
# In short: (§4)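 Male Sprague-Dawley rats, n of 3, given a single 3.0 mg/kg iv dose or 6.0 mg/kg po dose. Plasma exposure was followed over time. Values are mean with standard deviation.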
# [16] = tested on: Rattus norvegicus; test: Biliary clearance in Sprague-Dawley rat at 3 mg/kg, iv by HPLC/MS/MS analysis; format: ADME, organism-based; design: dose 3 mg/kg, route intravenous; conditions: in vivo
# [17] = Half life in Sprague-Dawley rat at 3 mg/kg, iv by HPLC/MS/MS analysis; format: ADME, organism-based; design: dose 3 mg/kg, route intravenous; conditions: in vivo; in short: as §4
# [18] = Oral bioavailability in Sprague-Dawley rat at 6 mg/kg by HPLC/MS/MS analysis; format: ADME, organism-based; conditions: in vivo; in short: as §4
# [19] = organism: Rattus norvegicus; conditions: Sprague-Dawley, 6 mg/kg
# [20] = AUC (0 to tlast) in Sprague-Dawley rat at 3 mg/kg, iv by HPLC/MS/MS analysis; format: ADME, organism-based; design: dose 3 mg/kg, route intravenous; conditions: plasma; in short: as §4
# [21] = tested on: Rattus norvegicus; test: Tmax in Sprague-Dawley rat at 6 mg/kg, po by HPLC/MS/MS analysis; format: ADME, organism-based; design: dose 6 mg/kg, route oral; conditions: in vivo; in short: as §4
# [22] = tested on: Rattus norvegicus; test: Antiobesity activity in Sprague-Dawley rat assessed as reduction in spontaneous food intake at 6 mg/kg, po measured at 4 hrs in presence of 20 mg/kg CCK1R antagonist lorglumide relative to vehicle; format: functional
# [23] = Blood clearance predicted from rat liver microsomes; conditions: whole blood
# [24] = tested on: Rattus norvegicus; test: Antiobesity activity in Sprague-Dawley rat assessed as reduction in spontaneous food intake at 6 mg/kg, po administered via SDD formulation measured at 4 hrs; format: functional; in short: as §2
# [25] = tested on: Rattus norvegicus; test: Antiobesity activity in Sprague-Dawley rat assessed as reduction in spontaneous food intake at 6 mg/kg, po measured at 4 hrs relative to vehicle; format: functional; design: scale not given: the % may be the effect or the level left; in short: as §2
# [26] = tested on: Mus musculus; test: Induction of emptying of gallbladder in C57BL/6J mouse at 6 mg/kg, po administered via SDD formulation measured at 1 hr; format: functional; in short: as §3
# [27] = Volume of distribution at steady state in Sprague-Dawley rat at 3 mg/kg, iv by HPLC/MS/MS analysis; format: ADME, organism-based; design: dose 3 mg/kg, route intravenous; conditions: in vivo, read-out: Vdss; in short: as §4
# [28] = Plasma clearance in Sprague-Dawley rat at 3 mg/kg, iv by HPLC/MS/MS analysis; format: ADME, organism-based; design: dose 3 mg/kg, route intravenous; in short: as §4
# [29] = Cmax in Sprague-Dawley rat at 6 mg/kg, po by HPLC/MS/MS analysis; format: ADME, organism-based; design: dose 6 mg/kg, route oral; conditions: in vivo; in short: as §4
# [30] = AUC (0 to tlast) in Sprague-Dawley rat at 6 mg/kg, po by HPLC/MS/MS analysis; format: ADME, organism-based; design: dose 6 mg/kg, route oral; conditions: plasma; in short: as §4
Structure (SMILES),Activity [1],Activity [2] [%],inhibition in vivo at 6 mg/kg [3] [%],logD ([4]; read-out: logD),solubility kinetic [5] [µM],IC50 [6] [nM],Activity [7],CLint scaled [8] [mL/min/kg],Activity [9] [%],EC50 [10] [nM],IC50 [11] [nM],EC50 [12] [nM],other results
CC(C)N(Cc1ccccc1)C(=O)CN1C(=O)C(Cc2n[nH]c3ccccc23)c2nnc(-c3ccccc3)n2-c2ccccc21 (stereo unspecified),inactive,72.3,43,3.16,2.26,48.5,inactive,39.5,86.3,522,21,481,–
CC(C)N(C(=O)CN1C(=O)[C@H](NC(=O)Nc2cccc(C(=O)O)c2)C(=O)N(c2ccccc2)c2ccccc21)c1ccccc1,–,62.8,52,1.09,499,131,–,< 8,82,283,52.6,63.8,Activity [13]: 91.4%; dose excreted [14]: 65%
CC(C)N(Cc1ccccc1)C(=O)CN1C(=O)[C@@H](Cc2c[nH]c3ccccc23)c2nnc(-c3ccccc3)n2-c2ccccc21 [CE-326597],inactive,53,–,–,0.94,–,inactive,199,–,–,–,–,fCmax [15]: 0.98 nM; CL_biliary [16]: 0.0277 mL/min/kg; half-life [17]: 1.37 h; bioavailability [18]: 1%; logD [4]: 3.39; inhibition [19]: Active; AUC(0-t) [20]: 1190 ng·h/mL; Tmax [21]: 1.33 h; inhibition (INH) [22]: 2.4%; clearance [23]: 47 mL/min/kg; inhibition in vivo at 6 mg/kg [24]: 56%; Activity [25]: -56%; Activity [26]: 91%; Vd [27]: 3.7 L/kg; clearance [28]: 41.7 mL/min/kg; Cmax [29]: 14.6 ng/mL; AUC(0-t) [30]: 42.5 ng·h/mL
